Results published in ChEMBL document CHEMBL1155161, “Effects of the translocation status of human immunodeficiency virus type 1 reverse transcriptase on the efficiency of excision of tenofovir” (Antimicrob Agents Chemother, 2007).

Legend:
[1] = target: Human immunodeficiency virus type 1 reverse transcriptase (Human immunodeficiency virus 1, UniProt Q72547, D67N/L210W/M41L/T215Y); assay: Inhibition of HIV1 reverse transcriptase M41L/D67N/L210W/T215Y mutant by steady state nucleotide incorporation assay
Outline: (§1)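 Steady-state kinetics for WT or 4Y p66/p51 RT on activated calf thymus DNA, with template in excess. Rates come from linear regression of [3H]dNTP incorporation over a time course, with increasing NRTI. Km and Ki are fitted with a competitive inhibition equation (Marquardt-Levenberg); two-tailed t-tests.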

[2] = system: Human immunodeficiency virus type 1 reverse transcriptase (Human immunodeficiency virus 1), Q72547 [M41L,D67N,L210W,T215Y]; assay: Ratio of Ki to Km for HIV1 reverse transcriptase M41L/D67N/L210W/T215Y mutant by steady state nucleotide incorporation assay; outline: as §1
[3] = system: Human immunodeficiency virus 1; assay: Ratio of Ki/Km for HIV1 reverse transcriptase M41L/D67N/L210W/T215Y mutant to Ki/Km for wild-type reverse transcriptase; outline: as §1
[4] = target: Human immunodeficiency virus type 1 reverse transcriptase (Human immunodeficiency virus 1) (UniProt Q72547); assay: Ratio of Ki to Km for HIV1 reverse transcriptase by steady state nucleotide incorporation assay; outline: as §1
[5] = target: T1, Human immunodeficiency virus type 1 reverse transcriptase (Human immunodeficiency virus 1, UniProt Q72547); assay: Inhibition of HIV1 reverse transcriptase by steady state nucleotide incorporation assay
Outline: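 Steady-state assay with activated calf thymus DNA as template in excess; rates from linear regression of [3H]dNTP incorporation over time; Km and Ki fitted to competitive inhibition equation (constant Vmax) over increasing NRTI concentrations; two-tailed t tests.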

[6] = system: Human immunodeficiency virus 1; assay: Ratio of Ki for HIV1 reverse transcriptase M41L/D67N/L210W/T215Y mutant to Ki for wild-type reverse transcriptase; outline: as §1
[7] = system: Human immunodeficiency virus type 1 reverse transcriptase (Human immunodeficiency virus 1), Q72547 [M41L,D67N,L210W,T215Y]; assay: Inhibition of HIV1 reverse transcriptase M41L/D67N/L210W/T215Y mutant assessed as dCTP level required to form 80% of binary enzyme complex formation with drug-terminated primer in posttranslocation state by site-specific foot printing assay
Outline: (§2)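 Site-specific footprinting uses a radiolabelled template with WT or 4Y p66/p51 RT in pH 7 cacodylate buffer with 6 mM MgCl2. The primer is chain-terminated with 10 μM analogue (20 min, 37°C), then the next nucleotide dCTP is added at varying levels for 10 min at 37°C. Complexes are treated with KOONO and resolved on urea gels. The value is the dCTP level giving 50% or 80% posttranslocated complex; ≥3 experiments.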

[8] = target: T1, Human immunodeficiency virus type 1 reverse transcriptase; assay: Binding affinity to ternary complex of HIV1 reverse transcriptase with primer/template in presence of dCTP substrate
[9] = target: Human immunodeficiency virus type 1 reverse transcriptase (Human immunodeficiency virus 1) (UniProt Q72547); assay: Inhibition of HIV1 reverse transcriptase assessed as dCTP level required to form 80% of binary enzyme complex formation with drug-terminated primer in posttranslocation state by site-specific foot printing assay; outline: as §2
[10] = system: Human immunodeficiency virus type 1 reverse transcriptase (Human immunodeficiency virus 1), Q72547 [M41L,D67N,L210W,T215Y]; assay: Ratio of Kcat to Km for HIV1 reverse transcriptase M41L/D67N/L210W/T215Y mutant assessed as nucleotide excision activity in presence of 0.5 uM dCTP
Outline: (§3)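 Purified heterodimeric p66/p51 HIV-1 RT (WT or M41L/D67N/L210W/T215Y). ATP plus a dNTP mix containing the next nucleotide dCTP (0.5 or 10 μM) is then added at 37°C. Excised/rescued product is followed over time on denaturing urea gels. ATP Km and Vmax give kcat/Km; means of ≥3 experiments. Ratios are 4Y/WT or 0.5/10 μM dCTP.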

[11] = system: Human immunodeficiency virus 1; assay: Ratio of Kcat/Km for HIV1 reverse transcriptase M41L/D67N/L210W/T215Y mutant to Kcat/Km for wild-type reverse transcriptase assessed as nucleotide excision activity in presence of 0.5 uM dCTP; outline: as §3
[12] = system: Human immunodeficiency virus type 1 reverse transcriptase (Human immunodeficiency virus 1), Q72547 [M41L,D67N,L210W,T215Y]; assay: Ratio of Kcat/Km for HIV1 reverse transcriptase M41L/D67N/L210W/T215Y mutant in presence of 0.5 uM dCTP to Kcat/Km for reverse transcriptase M41L/D67N/L210W/T215Y mutant in presence of 10 uM dCTP by nucleotide excision activity assay; outline: as §3
[13] = system: Human immunodeficiency virus 1; assay: Ratio of Kcat/Km for HIV1 reverse transcriptase M41L/D67N/L210W/T215Y mutant to Kcat/Km for wild-type reverse transcriptase assessed as nucleotide excision activity in presence of 10 uM dCTP; outline: as §3
[14] = target: Human immunodeficiency virus type 1 reverse transcriptase (Human immunodeficiency virus 1) (UniProt Q72547); assay: Ratio of Kcat to Km for HIV1 reverse transcriptase assessed as nucleotide excision activity in presence of 10 uM dCTP; outline: as §3
[15] = target: Human immunodeficiency virus type 1 reverse transcriptase (Human immunodeficiency virus 1) (UniProt Q72547); assay: Inhibition of HIV1 reverse transcriptase assessed as dCTP level required to form 50% of binary enzyme complex formation with drug-terminated primer in posttranslocation state by site-specific foot printing assay; outline: as §2
[16] = system: Human immunodeficiency virus type 1 reverse transcriptase (Human immunodeficiency virus 1), Q72547 [M41L,D67N,L210W,T215Y]; assay: Ratio of Kcat to Km for HIV1 reverse transcriptase M41L/D67N/L210W/T215Y mutant assessed as nucleotide excision activity in presence of 10 uM dCTP; outline: as §3
[17] = target: Human immunodeficiency virus type 1 reverse transcriptase (Human immunodeficiency virus 1) (UniProt Q72547); assay: Ratio of Kcat to Km for HIV1 reverse transcriptase assessed as nucleotide excision activity in presence of 0.5 uM dCTP; outline: as §3
[18] = target: Human immunodeficiency virus type 1 reverse transcriptase (Human immunodeficiency virus 1) (UniProt Q72547); assay: Ratio of Kcat/Km for HIV1 reverse transcriptase in presence of 0.5 uM dCTP to Kcat/Km for reverse transcriptase in presence of 10 uM dCTP by nucleotide excision activity assay; outline: as §3
[19] = system: Human immunodeficiency virus type 1 reverse transcriptase (Human immunodeficiency virus 1), Q72547 [M41L,D67N,L210W,T215Y]; assay: Inhibition of HIV1 reverse transcriptase M41L/D67N/L210W/T215Y mutant assessed as dCTP level required to form 50% of binary enzyme complex formation with drug-terminated primer in posttranslocation state by site-specific foot printing assay; outline: as §2
[20] = system: C[C@H](Cn1cnc2c(N)ncnc21)OCP(=O)(O)O; assay: (§4) Activity of HIV1 reverse transcriptase M41L/D67N/L210W/T215Y mutant assessed as nucleotide excision activity in presence of 10 uM dCTP; details: Human immunodeficiency virus 1; outline: as §3
[21] = system: [N-]=[N+]=N[C@H]1C[C@H](n2cnc3c(N)ncnc32)O[C@@H]1COP(=O)(O)O; assay: as §4; details: Human immunodeficiency virus 1; outline: as §3
[22] = system: Cc1cn([C@H]2C[C@H](N=[N+]=[N-])[C@@H](COP(=O)(O)O)O2)c(=O)[nH]c1=O; assay: as §4; details: Human immunodeficiency virus 1; outline: as §3
[23] = system: C[C@H](Cn1cnc2c(N)ncnc21)OCP(=O)(O)O; assay: (§5) Activity of HIV1 reverse transcriptase M41L/D67N/L210W/T215Y mutant assessed as nucleotide excision activity in presence of 0.5 uM dCTP; details: Human immunodeficiency virus 1; outline: as §3
[24] = system: [N-]=[N+]=N[C@H]1C[C@H](n2cnc3c(N)ncnc32)O[C@@H]1COP(=O)(O)O; assay: as §5; details: Human immunodeficiency virus 1; outline: as §3
[25] = system: Cc1cn([C@H]2C[C@H](N=[N+]=[N-])[C@@H](COP(=O)(O)O)O2)c(=O)[nH]c1=O; assay: as §5; details: Human immunodeficiency virus 1; outline: as §3

Compound	Ki [1] [nM]	Ratio [2]	Ratio [3]	Ratio [4]	Ki [5] [nM]	Ratio Ki [6]	Activity [7] [µM]	Kd [8] [nM]	Activity [9] [µM]	Ratio [10]	Ratio [11]	Ratio [12]	Ratio [13]	Ratio [14]	Activity [15] [µM]	Ratio [16]	Ratio [17]	Ratio [18]	Activity [19] [µM]	further results
C[C@H](Cn1cnc2c(N)ncnc21)OCP(=O)(O)OP(=O)(O)O	110	0.19	0.4	0.47	210	0.5	–	–	–	–	–	–	–	–	–	–	–	–	–	–
[N-]=[N+]=N[C@H]1C[C@H](n2cnc3c(N)ncnc32)O[C@@H]1COP(=O)(O)OP(=O)(O)OP(=O)(O)OP(=O)(O)O	150	0.26	0.5	0.51	230	0.65	–	–	–	–	–	–	–	–	–	–	–	–	–	–
Nc1ncnc2c1ncn2[C@H]1CC[C@@H](COP(=O)(O)O)O1	–	–	–	–	–	–	0.3	100	0.2	–	–	–	–	–	–	–	–	–	–	–
Cc1cn([C@H]2C[C@H](N=[N+]=[N-])[C@@H](COP(=O)(O)OP(=O)(O)OP(=O)(O)O)O2)c(=O)[nH]c1=O	–	0.09	1	0.09	–	1.2	–	–	–	–	–	–	–	–	–	–	–	–	–	–
[N-]=[N+]=N[C@H]1C[C@H](n2cnc3c(N)ncnc32)O[C@@H]1COP(=O)(O)O	–	–	–	–	–	–	> 100	–	100	1.6	3.3	1.3	3.2	0.37	10	1.2	0.49	1.3	27	–
Cc1cn([C@H]2C[C@H](N=[N+]=[N-])[C@@H](COP(=O)(O)O)O2)c(=O)[nH]c1=O [AZIDOTHYMIDINE MONOPHOSPHATE]	–	–	–	–	–	–	50	24900	31	1.3	6.8	1.2	6.8	0.16	8	1.08	0.19	1.2	8	–
Nc1ncnc2c1ncn2[C@H]1CC[C@@H](COP(=O)(O)OP(=O)(O)OP(=O)(O)O)O1 [DDA-TRIPHOSPHATE]	50	0.09	0.5	0.2	90	0.6	–	–	–	–	–	–	–	–	–	–	–	–	–	–
C[C@H](Cn1cnc2c(N)ncnc21)OCP(=O)(O)O [TENOFOVIR ANHYDROUS]	–	–	0.4	–	–	–	2	3200	3	16.4	14.9	5.7	19.3	0.15	0.1	2.9	1.1	7.3	0.3	–
Cc1cn([C@H]2C[C@H](N=[N+]=[N-])[C@@H](CO[P@](=O)(O)O[P@](=O)(O)OP(=O)(O)O)O2)c(=O)[nH]c1=O [ZIDOVUDINE TRIPHOSPHATE]	47	–	–	–	41	–	–	–	–	–	–	–	–	–	–	–	–	–	–	–
Human immunodeficiency virus type 1 reverse transcriptase (Human immunodeficiency virus 1) (from UniProt Q72547) M41L,D67N,L210W,T215Y	–	–	–	–	–	–	–	–	–	–	–	–	–	–	–	–	–	–	–	Km [20]: 960 µM; kcat [20]: 2.8 ×10⁻³ /min; Km [21]: 2000 µM; kcat [21]: 2.4 ×10⁻³ /min; Km [22]: 1200 µM; kcat [22]: 1.3 ×10⁻³ /min; Km [23]: 590 µM; kcat [23]: 9.7 ×10⁻³ /min; Km [24]: 2000 µM; kcat [24]: 3.2 ×10⁻³ /min; Km [25]: 1400 µM; kcat [25]: 1.8 ×10⁻³ /min
